Measured values: ChEMBL document CHEMBL1649424, “Design, synthesis, and biological activity of novel 5-((arylfuran/1H-pyrrol-2-yl)methylene)-2-thioxo-3-(3-(trifluoromethyl)phenyl)thiazolidin-4-ones as HIV-1 fusion inhibitors targeting gp41” (J Med Chem, 2011)

How the values were obtained:
[1] = test system: Human immunodeficiency virus 1; experiment: Antiviral activity against HIV1 3B infected in human MT2 cells assessed as inhibition viral p24 antigen production after 4 days by ELISA; format: functional, organism-based; conditions: Human immunodeficiency virus 1, 3B, MT2, 96 h
[2] = Cytotoxicity against human MT2 cells after 4 days by XTT assay; format: cell-based
How it was run: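 Cells (5 × 10⁵/mL) mixed with equal volume of compound at graded concentrations and held 4 days at 37 °C. XTT (1 mg/mL) containing 0.02 μM phenazine methosulphate added, then 4 h at 37 °C. Absorbance read at 450 nm. CC₅₀ by CalcuSyn.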

[3] = Selectivity index, ratio of CC50 for human MT2 cells to EC50 for HIV1 3B infected in human MT2 cells; format: toxicity, cell-based; conditions: MT2 cells (CC50) and HIV1 3B infected MT2 cells (EC50)
How it was run: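 Selectivity index taken as MT-2 CC₅₀ (XTT, 4 days) divided by EC₅₀ against HIV-1 IIIB infection (p24 ELISA).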

[4] = test system: Human immunodeficiency virus 1; experiment: Antiviral activity against HIV1 isolate 92US657 infected in human MT2 cells assessed as inhibition viral p24 antigen production after 4 days by ELISA; format: functional, organism-based; conditions: Human immunodeficiency virus 1, isolate 92US657, MT2, 96 h

EC50 [1] [nM]	EC50 [4] [nM]	SMILES	CC50 at 96 h [2] [nM]	selectivity ratio [3]
61	477	O=C(O)c1cccc(-c2ccc(/C=C3\SC(=S)N(CCc4ccccc4)C3=O)o2)c1O	16400	269
145	1080	O=C(O)c1cccc(-c2ccc(/C=C3\SC(=S)N(CCc4ccccc4)C3=O)o2)c1F	28100	194
74	521	O=C(O)c1cccc(-c2ccc(/C=C3\SC(=S)N(CCc4ccccc4)C3=O)o2)c1Cl	30400	411
